# Compound activity as filed in PubChem.
# Only some compounds are listed: those with a hit (about 4.8% of all), similar ones and a draw of the others.
# CSC inhib: cancer stem cell viability inhibitors, primary screen, luminescence; cancer stem cell-like cells viability; inhibition, % at 7.5 µM; 300,000 compounds, 1.1% hits; AID 2717, 2010; in the data active = inhibition above about 75%; tested in HMLE shEcad cells
# CHOP UPR activ: activators of apoptotic CHOP UPR arm, primary screen, cell-based, CHO-CHOP luciferase reporter, luminescence, uHTS | UPR activation; percent of tunicamycin response over DMSO baseline | AID 449763, 2010 | 330,000 compounds, 0.34% hits | activation, % at 10 µM;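 active = at 10 µM dose, activation of 40% or more, normalized to positive control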;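 note: 100% = tunicamycin at 10 µg/mL and 0% = DMSO alone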
#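 Evaluation: % reporter activation, DMSO baseline versus tunicamycin full activation; System: CHO-CHOP luciferase reporter cell line; Input: 500 cells/well; Incubation: 6 h compound treatment, 37 °C; Measured by: Steady-Glo luciferase luminescence; Dosing: one dose, 10 µM in 0.5% DMSO; Buffer or medium: F12 medium, 10% FBS; Benchmarks: positive tunicamycin 10 µg/mL, negative DMSO alone.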
# Beta cell apopt: inhibitors of cytokine-induced beta cell apoptosis, primary screen, luminescence | INS-1E cytokine-induced death, ATP luminescence, 48 h; percent of positive-control rescue, neutral wells zero | protection from apoptosis, % (concentration not given with the values) | 300,000 compounds, 0.8% hits | AID 435005, 2010;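 active = Every replicate reaches about 75%, or at least half do and their mean reaches it too, limit read from the data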;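 note: 0% = cytokine-treated negative control wells and 100% = positive control rescue; higher means more ATP so stronger rescue from cytokine killing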
# SKKanGAS inh: S. pyogenes SKKanGAS growth inhibitors in kanamycin, primary screen, streptokinase expression inhibitor project, SKKanGAS strain, BacTiter-Glo luminescence | 6 h | inhibition, % at 7.5 µM | 300,000 compounds, 1.3% hits;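 active = mean replicate score, as percent of positive control median, at least 50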;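 note: strain carries kanamycin resistance gene driven by streptokinase promoter and grows in 40 µg/ml kanamycin; loss of luminescence reflects streptokinase promoter inhibition or plain growth inhibition; 0% = median of DMSO wells and 100% = positive control at its reference dose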
# XBP1 UPR activ: activators of adaptive XBP1 UPR arm, primary screen, cell-based, CHO-XBP1 luciferase reporter, luminescence, uHTS | IRE1-XBP1 UPR activation; percent of tunicamycin response, DMSO as zero | activation, % at 20 µM | 330,000 compounds, 0.33% hits | AID 463104, 2010;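 active = versus positive control, 20 µM dose yields 30% or more activation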;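 note: 100% = tunicamycin at 10 µg/mL and 0% = DMSO only wells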
#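 incubation = overnight seeding at 37 °C, 6 h compound treatment at 37 °C | assay system = CHO-XBP1 cells stably carrying IRE1-XBP1-driven luciferase reporter | input = 1000 cells per well | detection = luciferase luminescence | dosing = single point, 20 µM final compound, 1% DMSO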
# Mdm2 MdmX PPI: inhibitors of human Mdm2-MdmX association, primary screen, cell-based, luminescence, split luciferase, SaOS-2, uHTS. inhibition, % at 8 µM. SaOS-2 split-luciferase Mdm2/MdmX complementation. Protein Mdm4 (Homo sapiens) + E3 ubiquitin-protein ligase Mdm2 (Homo sapiens), …. 330,000 compounds, 3% hits;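 active = inhibition of at least 50% at 8 µM in the primary screen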
# Target sequence (O15151 whole entry, looked up): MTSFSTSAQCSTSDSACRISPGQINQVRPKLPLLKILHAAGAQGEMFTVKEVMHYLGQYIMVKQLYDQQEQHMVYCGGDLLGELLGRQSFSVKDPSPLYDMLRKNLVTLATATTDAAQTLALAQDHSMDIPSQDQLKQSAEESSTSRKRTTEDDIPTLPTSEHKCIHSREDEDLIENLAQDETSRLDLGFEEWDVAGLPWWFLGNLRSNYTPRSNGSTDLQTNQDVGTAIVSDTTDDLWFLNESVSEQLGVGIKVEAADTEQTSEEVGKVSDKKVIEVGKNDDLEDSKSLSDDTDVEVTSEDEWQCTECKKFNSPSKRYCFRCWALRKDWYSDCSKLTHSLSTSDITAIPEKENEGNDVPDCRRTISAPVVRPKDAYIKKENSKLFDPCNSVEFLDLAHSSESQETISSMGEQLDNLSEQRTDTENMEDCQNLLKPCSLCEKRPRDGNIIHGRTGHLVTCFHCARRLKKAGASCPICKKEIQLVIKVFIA
# Target sequence (Q00987 whole entry, looked up): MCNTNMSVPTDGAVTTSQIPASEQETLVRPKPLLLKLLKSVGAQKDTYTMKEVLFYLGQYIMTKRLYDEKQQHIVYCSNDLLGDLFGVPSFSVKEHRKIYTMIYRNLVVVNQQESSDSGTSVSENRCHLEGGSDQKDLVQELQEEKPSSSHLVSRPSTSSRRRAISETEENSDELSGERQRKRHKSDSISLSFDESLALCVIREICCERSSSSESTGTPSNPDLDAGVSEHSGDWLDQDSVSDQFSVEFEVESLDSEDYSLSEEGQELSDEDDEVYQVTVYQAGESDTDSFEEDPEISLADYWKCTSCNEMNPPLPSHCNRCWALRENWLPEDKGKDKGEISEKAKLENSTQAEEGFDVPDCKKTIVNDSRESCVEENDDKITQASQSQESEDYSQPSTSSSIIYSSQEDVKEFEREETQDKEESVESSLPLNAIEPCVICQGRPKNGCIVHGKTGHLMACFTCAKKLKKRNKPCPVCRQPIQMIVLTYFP
# UPR CHOP confirm: activators of apoptotic CHOP UPR arm, confirmation, cell-based, CHO-CHOP luciferase reporter, single concentration; shares compounds with CHOP UPR activ; CHO-CHOP cells, CHOP-luciferase reporter luminescence; percent of tunicamycin response, DMSO as zero; activation, % at 10 µM; 1,000 compounds, 64% hits; in the data active = activation above about 33%;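 note: 0% = DMSO wells and 100% = tunicamycin 10 µg/mL wells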
# XBP1 UPR conf: IRE1-XBP1 UPR arm activators, confirmation, cell-based, CHO-XBP1 luciferase reporter, luminescence, single concentration | shares compounds with XBP1 UPR activ | activation, % at 20 µM | 1,000 compounds, 63% hits;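 active = reporter signal at least 30% of the positive control's activation in two or more of four replicate wells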;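 note: plate controls were DMSO negative control for no effect and tunicamycin 10 µg/mL positive control for full effect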
# Mdm2 MdmX conf: Mdm2-MdmX complex disruptors, retested hits, confirmation, luminescence, single concentration | shares compounds with Mdm2 MdmX PPI | Mdm2-MdmX binding, luminescent assay | inhibition, % at 8 µM | 10,000 compounds, 55% hits | AID 489028, 2010; in the data active = inhibition above about 40%
# Full FLuc ctr: full-length luciferase signal inhibition, confirmation, counter-screen for Mdm2/MdmX interaction inhibitor project, cell-based, single concentration, SaOS-2; inhibition, % at 8 µM; SaOS-2 full-length luciferase counterscreen, luminescence; shares compounds with Mdm2 MdmX PPI; 6,200 compounds, 77% hits;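 active = mean inhibition at 8 µM reaching about 37%, which flags the compound as non-specific, limit read from the data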;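 note: p53-null SaOS-2 cells with luciferase driven by a doxycycline-inducible promoter; compound on cells about two nights before reading with doxycycline added after day one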
# Starred values were filed as active, the others as inactive; / = no result shown.
SMILES,CSC inhib,CHOP UPR activ,Beta cell apopt,SKKanGAS inh,XBP1 UPR activ,Mdm2 MdmX PPI,UPR CHOP confirm,Mdm2 MdmX conf,others
Fc1ccc(Sc2nc(-c3ccccc3)nnc2C(F)(F)F)cc1,/,41*,-12,-10,-3,78*,20,18,
Cc1cc(=O)[nH]c(N/N=C/c2c[nH]c3ccccc23)n1,-16,1,0,-9,1,34,/,/,
Cc1ccc(NC(=O)C(=O)NCc2ccncc2)cc1,-6,1,-3,-4,8,-18,/,/,
COc1ccc(-n2nc(C#N)c(Cl)cc2=O)cc1,/,149*,/,/,-6,100*,73*,100*,Full FLuc ctr=53*
CCOc1cc(NC(=O)CCl)c(OCC)cc1NC(=O)CCl,-3,153*,-3,1,-4,96*,87*,80*,Full FLuc ctr=60*
Cc1ccc(-c2cc(NC(=O)CCl)n(-c3ccccc3)n2)cc1,96*,82*,-16,12,-1,92*,99*,19,
O=C(CSc1nnc2c(n1)[nH]c1ccc(F)cc12)Nc1ccccc1F,1,-1,-7,5,-5,13,/,/,
CCOc1ccc2oc(C(=O)O)c(C)c2c1,-6,1,-1,-5,-1,-15,/,/,
O=C(Nc1ccc(S(=O)(=O)N2CCCC2)cc1)c1ccc([N+](=O)[O-])o1,29,47*,47,/,-3,67*,91*,31,
O=C(NCc1ccccn1)c1c(-c2ccccc2)sc2ccccc12,22,-1,-8,/,-1,31,/,/,
Cc1ccccc1N(C(=O)c1snc(C(N)=O)c1N)C(C(=O)NCC1CCCO1)c1ccc(F)cc1 (stereo not drawn),-13,-1,-15,3,3,11,/,/,
Cc1ccc(-c2nn(-c3ccccc3)cc2NC(=O)CCl)cc1,28,82*,-2,-4,-5,66*,0,7,
COCCNCC#CCOc1ccc(OC)cc1,-11,0,-8,-6,-5,-3,/,/,
COc1ccccc1C(=O)NC(=O)COC(=O)c1ccc(Cl)nc1,-3,1,0,-7,0,21,/,/,
CCCN(CC(=O)Nc1ccc(F)c(F)c1F)C(=O)c1ccc(N2CCCC2=O)cc1,-6,1,0,/,2,8,/,/,
O=C(O)c1cc(NN=C2c3ccccc3-c3ccccc32)ccc1Cl,41,0,-7,12,0,-6,/,/,
COCCN1CC(C(=O)NCc2ncccc2C)CCC1=O (stereo not drawn),2,-1,1,2,-4,-6,/,/,
O=[N+]([O-])c1ccc2nc(Cl)nc(-c3ccccc3)c2c1,-11,106*,3,2,16,96*,87*,66*,Full FLuc ctr=54*
O=C(N/N=C(\c1ccccc1)c1cccnc1)c1cccc(F)c1,109*,51*,108*,95*,-5,99*,91*,80*,Full FLuc ctr=33
CC(C)(C)C(=O)NNC(=O)c1cc(C(C)(C)C)nn1Cc1ccccc1,-18,3,-8,3,1,7,/,/,
O=C(O)/C=C/c1cn(Cc2ccccc2)nc1-c1ccccc1,10,0,2,-4,-5,-14,/,/,
O=c1[nH]c2cc3c(cc2cc1C(c1nnnn1Cc1ccccc1)N1CCCc2ccccc21)OCO3 (stereo not drawn),-5,265*,/,-8,12,100*,2,10,
CC(C)c1nnc(NC(=O)c2nc(S(=O)(=O)Cc3ccc(F)cc3)ncc2Cl)s1,106*,80*,-22,7,-10,100*,7,57*,Full FLuc ctr=52*
O=[N+]([O-])c1ccc(Cl)c(-c2ccc(/C=N/c3c(-c4ccco4)nc4ccccn34)o2)c1,-1,74*,-1,-11,90*,66*,0,-1,XBP1 UPR conf=95*
O=C(CCC(=O)N1CCOc2ccccc21)Nc1ccccc1Br,7,-1,-1,-1,1,14,/,/,
SMILES,CSC inhib,CHOP UPR activ,Beta cell apopt,SKKanGAS inh,XBP1 UPR activ,Mdm2 MdmX PPI,UPR CHOP confirm,Mdm2 MdmX conf,others
O=C(Nc1ccc(N2CCN(C(=O)c3ccccc3)CC2)c(Cl)c1)c1ccco1,12,-4,11,7,3,12,/,/,
COC(=O)c1sccc1NC(=O)c1cc(-c2ccc(C)cc2)nc2ccccc12,5,1,-1,-4,0,21,/,/,
O=C(NCc1ccccc1Cl)c1ccncc1,-12,-2,-4,3,-2,28,/,/,
c1ccc(-c2oc3ncnc(NCCCN4CCOCC4)c3c2-c2ccccc2)cc1,25,1,-5,15,0,16,/,/,
CC(=O)N1CCc2cc(S(=O)(=O)N3CCc4ccccc4C3)ccc21,/,-2,-1,-2,-4,6,/,/,
CC1=NOC(=O)/C1=C/c1ccc(-c2ccc(Cl)cc2)o1,26,265*,73,/,-9,100*,34*,48*,Full FLuc ctr=17
COC(=O)c1c(NC(=O)c2ccc([N+](=O)[O-])o2)sc2c1CCN(C(C)C)C2,29,71*,8,57*,-9,97*,56*,98*,Full FLuc ctr=48*
O=C1CC(C(=O)NC2CCCCC2)C(c2ccccc2)O1 (stereo not drawn),-1,-1,2,0,-1,14,/,/,
